Assay [1] has as its target T1, E3 ubiquitin-protein ligase UHRF1 (Homo sapiens, UniProt Q96T88).
T1 sequence (Q96T88 whole entry): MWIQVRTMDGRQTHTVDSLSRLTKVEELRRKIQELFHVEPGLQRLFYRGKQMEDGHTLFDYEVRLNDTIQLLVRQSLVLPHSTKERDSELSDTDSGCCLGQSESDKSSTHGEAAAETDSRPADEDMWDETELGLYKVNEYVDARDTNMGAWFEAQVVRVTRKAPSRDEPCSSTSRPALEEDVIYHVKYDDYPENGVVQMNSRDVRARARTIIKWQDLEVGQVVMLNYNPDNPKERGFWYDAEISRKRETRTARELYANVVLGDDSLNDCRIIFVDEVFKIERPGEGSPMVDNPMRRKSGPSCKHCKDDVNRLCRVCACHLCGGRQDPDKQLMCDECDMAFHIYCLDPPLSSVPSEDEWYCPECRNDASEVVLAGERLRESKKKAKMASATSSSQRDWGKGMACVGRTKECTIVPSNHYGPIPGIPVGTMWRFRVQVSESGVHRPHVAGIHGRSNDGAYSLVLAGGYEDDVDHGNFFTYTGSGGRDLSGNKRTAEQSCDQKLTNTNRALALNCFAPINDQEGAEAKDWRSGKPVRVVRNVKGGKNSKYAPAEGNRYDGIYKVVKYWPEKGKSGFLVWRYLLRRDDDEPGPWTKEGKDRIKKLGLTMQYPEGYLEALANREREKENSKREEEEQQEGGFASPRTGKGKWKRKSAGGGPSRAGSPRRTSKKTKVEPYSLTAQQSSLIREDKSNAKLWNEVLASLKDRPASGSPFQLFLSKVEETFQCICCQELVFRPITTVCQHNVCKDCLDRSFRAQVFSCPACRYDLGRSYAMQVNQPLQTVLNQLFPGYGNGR
Kind of assay: Inhibition of UHRF1 (unknown origin) after 30 mins by AlphaScreen assay. The gist of the method:
(§1)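 AlphaScreen competition with histone peptide. Compounds in 3-fold, 10-point dilutions, top 10 or 30 μM; buffer 20 mM Tris pH 8.0, 25 mM NaCl, 2 mM DTT, 0.05% Tween-20. Protein-peptide mix 30 min RT, then streptavidin donor plus nickel-chelate acceptor beads (GST acceptor beads for GST-tagged PHF23, JARID1A) 30 min RT dark. […] Protein-free His6-biotin peptide counterscreen.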

Assay [2] concerns the target MBT domain-containing protein 1 (Homo sapiens, UniProt Q05BQ5). Kind of assay: Inhibition of MBTD1 (unknown origin) after 30 mins by AlphaScreen assay. The essentials: (§2)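 AlphaScreen competition with histone peptide. Compounds in 3-fold, 10-point dilutions, top 10 or 30 μM; buffer 20 mM Tris pH 8.0, 25 mM NaCl, 2 mM DTT, 0.05% Tween-20. Protein-peptide mix 30 min RT, then streptavidin donor plus nickel-chelate acceptor beads (GST acceptor beads for GST-tagged PHF23, JARID1A) 30 min RT dark. Protein-free His6-biotin peptide counterscreen.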
For orientation: Alpha assays give light when donor and acceptor beads are brought close together.

For assay [3], the target named is T2, Scm-like with four MBT domains protein 1 (Homo sapiens, UniProt Q9UHJ3).
T2 sequence (Q9UHJ3 whole entry): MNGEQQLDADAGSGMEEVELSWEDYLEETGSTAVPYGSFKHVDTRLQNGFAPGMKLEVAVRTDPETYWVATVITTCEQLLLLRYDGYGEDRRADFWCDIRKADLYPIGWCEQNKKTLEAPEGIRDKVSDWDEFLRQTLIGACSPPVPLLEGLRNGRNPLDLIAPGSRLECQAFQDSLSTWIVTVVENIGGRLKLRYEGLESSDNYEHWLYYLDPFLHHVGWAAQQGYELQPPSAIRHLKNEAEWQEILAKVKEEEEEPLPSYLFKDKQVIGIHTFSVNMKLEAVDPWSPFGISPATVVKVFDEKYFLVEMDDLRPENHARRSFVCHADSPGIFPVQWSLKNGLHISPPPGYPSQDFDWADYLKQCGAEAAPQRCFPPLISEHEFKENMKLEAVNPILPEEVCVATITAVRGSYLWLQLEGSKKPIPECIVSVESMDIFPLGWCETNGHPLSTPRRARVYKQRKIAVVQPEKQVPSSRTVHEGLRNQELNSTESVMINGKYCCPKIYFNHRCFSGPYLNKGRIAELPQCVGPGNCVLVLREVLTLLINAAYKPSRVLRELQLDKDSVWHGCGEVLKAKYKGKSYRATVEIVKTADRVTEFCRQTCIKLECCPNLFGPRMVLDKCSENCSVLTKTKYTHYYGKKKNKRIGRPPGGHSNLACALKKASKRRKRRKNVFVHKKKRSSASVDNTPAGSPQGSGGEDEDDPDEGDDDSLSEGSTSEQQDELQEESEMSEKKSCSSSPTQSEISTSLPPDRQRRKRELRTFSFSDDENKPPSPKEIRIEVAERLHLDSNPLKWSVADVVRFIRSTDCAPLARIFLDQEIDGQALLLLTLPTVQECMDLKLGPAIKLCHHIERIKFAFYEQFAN
The assay is described as follows: Inhibition of SFMBT1 (unknown origin) after 30 mins by AlphaScreen assay. The essentials:
as §1

Assay [4] deals with T3, Lethal(3)malignant brain tumor-like protein 3 (Homo sapiens, UniProt Q96JM7).
T3 sequence (Q96JM7 whole entry): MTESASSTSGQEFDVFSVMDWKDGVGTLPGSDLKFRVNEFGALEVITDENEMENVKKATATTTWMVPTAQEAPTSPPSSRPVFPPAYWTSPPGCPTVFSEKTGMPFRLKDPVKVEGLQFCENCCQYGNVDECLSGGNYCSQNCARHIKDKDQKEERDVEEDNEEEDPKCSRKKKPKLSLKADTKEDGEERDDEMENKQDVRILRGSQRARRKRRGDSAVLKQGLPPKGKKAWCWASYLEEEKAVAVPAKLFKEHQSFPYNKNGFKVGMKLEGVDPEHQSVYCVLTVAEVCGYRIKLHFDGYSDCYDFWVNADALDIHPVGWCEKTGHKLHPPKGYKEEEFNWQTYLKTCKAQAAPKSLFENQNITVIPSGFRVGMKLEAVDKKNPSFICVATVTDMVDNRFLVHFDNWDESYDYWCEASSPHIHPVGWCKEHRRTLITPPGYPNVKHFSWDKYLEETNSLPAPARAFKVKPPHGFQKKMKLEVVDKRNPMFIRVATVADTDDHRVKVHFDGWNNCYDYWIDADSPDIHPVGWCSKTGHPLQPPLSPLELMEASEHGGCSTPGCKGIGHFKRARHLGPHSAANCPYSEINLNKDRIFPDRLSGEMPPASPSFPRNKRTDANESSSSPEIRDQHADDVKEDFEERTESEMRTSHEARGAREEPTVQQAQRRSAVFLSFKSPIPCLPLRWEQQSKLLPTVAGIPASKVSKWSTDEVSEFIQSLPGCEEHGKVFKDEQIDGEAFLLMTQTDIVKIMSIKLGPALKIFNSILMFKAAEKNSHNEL
Kind of assay: Inhibition of L3MBTL3 (unknown origin) after 30 mins by AlphaScreen assay. The gist of the method: as §2

Results on 17 molecules are retold here after ChEMBL document CHEMBL2424619, “Small-molecule ligands of methyl-lysine binding proteins: optimization of selectivity for L3MBTL3” (J Med Chem, 2013).

Some results are limits rather than exact numbers.

MBT domain-containing protein 1, sequence (Q05BQ5 whole entry, the tested form may be a part): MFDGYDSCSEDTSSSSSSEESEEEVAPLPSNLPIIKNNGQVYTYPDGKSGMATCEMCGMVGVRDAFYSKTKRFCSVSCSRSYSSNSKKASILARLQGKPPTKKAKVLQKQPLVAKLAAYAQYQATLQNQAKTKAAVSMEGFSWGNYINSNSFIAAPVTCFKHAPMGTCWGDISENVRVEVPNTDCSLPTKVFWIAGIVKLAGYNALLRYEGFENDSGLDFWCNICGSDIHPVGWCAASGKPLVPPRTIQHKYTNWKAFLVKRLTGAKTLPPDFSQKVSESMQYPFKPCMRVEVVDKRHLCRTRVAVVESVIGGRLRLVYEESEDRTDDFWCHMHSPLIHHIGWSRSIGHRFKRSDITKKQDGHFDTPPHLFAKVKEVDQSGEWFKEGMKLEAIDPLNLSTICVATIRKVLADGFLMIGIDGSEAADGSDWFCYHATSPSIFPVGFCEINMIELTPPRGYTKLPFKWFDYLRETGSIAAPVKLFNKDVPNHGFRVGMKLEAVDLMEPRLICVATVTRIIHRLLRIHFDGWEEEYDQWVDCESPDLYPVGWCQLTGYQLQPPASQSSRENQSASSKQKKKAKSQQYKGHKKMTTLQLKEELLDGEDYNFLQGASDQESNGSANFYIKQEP

One may read the IC50 as the concentration that inhibits the measured activity by half. A high value points to a need for much substance. For the molecule `CCN1Cc2ccc(NC(=O)c3ccc(C(=O)N4CC5CCC(C4)C5N4CCCC4)cc3)cc2C1` (stereo not drawn), the half-inhibitory concentration (IC50) in assay [1] is above 10 µM; in assay [2], above 10 µM; in assay [3] it was above 10 µM; in assay [4], 240 nM.
As for `O=C(c1ccc(C(=O)N2CCC(N3CCCC3)CC2)nc1)N1CCC(N2CCCC2)CC1`, the 50% inhibitory concentration (IC50) in assay [1] was above 10 µM; in assay [2] it was above 10 µM; in assay [3], above 10 µM; in assay [4] it was 110 nM.
With `O=C(c1ccc(C(=O)N2CCCC(N3CCCC3)CC2)cc1)N1CCCC(N2CCCC2)CC1` (stereo not drawn), the 50% inhibitory concentration (IC50) in assay [1] was above 10 µM; in assay [2], above 10 µM; in assay [3], above 10 µM; in assay [4], 110 nM.
As to `O=C(c1ccc(C(=O)N2CCC(N3CCCC3)CC2)cc1)N1CCC(C2CCNCC2)CC1`, the IC50 in assay [1] was above 10 µM; in assay [2] it was above 10 µM; in assay [3] it was above 10 µM; in assay [4] it was 740 nM.
On to `O=C(c1ccc(C(=O)N2CCC(N3CCCC3)CC2)c(Br)c1)N1CCC(N2CCCC2)CC1`, for which the 50% inhibitory concentration (IC50) is above 10 µM in assay [1], 7.8 µM in assay [2], above 10 µM in assay [3] and 120 nM in assay [4].
As for `O=C(c1ccc(C(=O)N2CC3(CCNC3)C2)cc1)N1CCC(N2CCCC2)CC1`, the IC50 in assay [1] was above 10 µM; in assay [2], above 10 µM; in assay [3], above 10 µM; in assay [4], 3600 nM.
On to `O=C(c1cccc(C(=O)N2CCC(N3CCCC3)CC2)c1)N1CCC(N2CCCC2)CC1`, for which the half-inhibitory concentration (IC50) in assay [1] is above 10 µM; in assay [2], above 10 µM; in assay [3], above 10 µM; in assay [4], 360 nM.
As for `O=C(c1ccc2cc(C(=O)N3CCC(N4CCCC4)CC3)ccc2c1)N1CCC(N2CCCC2)CC1`, the IC50 in assay [1] is above 10 µM; in assay [2], above 10 µM; in assay [3], above 10 µM; in assay [4] it was 690 nM.
With `O=C(NCCCN1CCCC1)c1ccc(C(=O)N2CCC(N3CCCC3)CC2)cc1`, the IC50 is above 10 µM in assay [1], above 10 µM in assay [2], above 10 µM in assay [3] and 680 nM in assay [4].
Take `O=C(c1ccc(C(=O)N2CC3CCC(C2)C3N2CCCC2)cc1)N1CC2CCC(C1)C2N1CCCC1` (stereo not drawn): the IC50 in assay [1] was above 10 µM; in assay [2] it was above 10 µM; in assay [3], above 10 µM; in assay [4], 400 nM.
For the molecule `O=C(c1ccc(C(=O)N2CCC(N3CCCC3)CC2)c(-c2ccccc2)c1)N1CCC(N2CCCC2)CC1`, the concentration for half-maximal inhibition (IC50) in assay [1] was above 10 µM; in assay [2], above 10 µM; in assay [3], above 10 µM; in assay [4], 66 nM.
As to `O=C(c1ccc(N2CCC(N3CCCC3)CC2)cc1)N1CCC(N2CCCC2)CC1`, the 50% inhibitory concentration (IC50) was above 10 µM in assay [1], 8.2 µM in assay [2], above 10 µM in assay [3] and 170 nM in assay [4].
For `O=C(c1ccc(C(=O)N2CC3CCC(C2)C3N2CCCC2)cc1)N1CCC(N2CCCC2)CC1` (stereo not drawn), the half-inhibitory concentration (IC50) in assay [1] is above 10 µM; in assay [2], above 10 µM; in assay [3], above 10 µM; in assay [4] it was 160 nM.
In the case of `O=C(c1ccc(C(=O)N2CCC(N3CCCC3)C2)cc1)N1CCC(N2CCCC2)CC1` (stereo not drawn), the IC50 is above 10 µM in assay [1], above 10 µM in assay [2], above 10 µM in assay [3] and 250 nM in assay [4].
Turning to `O=C(c1ccc(C(=O)N2CCC(N3CCCC3)CC2)cc1)N1CCCC(N2CCCC2)CC1` (stereo not drawn), the 50% inhibitory concentration (IC50) in assay [1] is above 10 µM; in assay [2], above 10 µM; in assay [3] it was above 10 µM; in assay [4] it was 96 nM.
For `CN(C)C1CCN(C(=O)c2ccc(C(=O)N3CCC(N(C)C)CC3)cc2)CC1`, the IC50 is above 10 µM in assay [1], above 10 µM in assay [2], above 10 µM in assay [3] and above 10000 nM in assay [4].
Regarding `O=C(c1ccc(C(=O)N2CCC3(CCNC3)CC2)cc1)N1CCC(N2CCCC2)CC1`, the IC50 in assay [1] was above 10 µM; in assay [2], above 10 µM; in assay [3] it was above 10 µM; in assay [4], 560 nM.
